Numbering of substitutions follows the chain as printed.

One assay concerns the target T1, OR11H12 (Homo sapiens) (UniProt B2RN74).
T1 sequence (whole entry): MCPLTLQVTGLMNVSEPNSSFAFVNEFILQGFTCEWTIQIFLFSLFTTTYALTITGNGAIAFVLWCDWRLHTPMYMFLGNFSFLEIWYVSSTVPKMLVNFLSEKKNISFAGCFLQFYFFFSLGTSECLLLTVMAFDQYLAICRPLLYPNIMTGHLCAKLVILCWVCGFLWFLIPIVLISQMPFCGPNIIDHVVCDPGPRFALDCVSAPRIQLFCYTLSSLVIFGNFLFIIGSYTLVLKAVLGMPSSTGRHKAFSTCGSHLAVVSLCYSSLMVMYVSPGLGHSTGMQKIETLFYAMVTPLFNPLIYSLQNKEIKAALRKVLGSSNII
The following applies: stereoisomer not certain. The essentials:
(§1)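 Values were gathered from published papers (main text and supplementary material), with extra details requested from the original authors when needed, and checked for typos and inconsistencies. Each receptor–molecule pair is called responsive (active) if the original authors judged the measured signal statistically different from baseline, and non-responsive (inactive) otherwise. Assay methods varied by source, often transient mammalian cell-line luciferase assays. Recorded details include cell line, G-protein, co-transfected protein and tags.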
For `CC1=NC(C)C(C)S1` (configuration not stated), the “odorant receptor agonist call” value is “inactive”.

As for `Cc1cnc(C)c(C)n1`, the “odorant receptor agonist call” value is “inactive”. For `O=C1CCOc2ccccc21`, the “odorant receptor agonist call” value is “inactive”. Still for that read-out and setting: with `CC1CCCCCCCCCCCCC(=O)C1` (configuration not stated) the entry was “inactive”; with `CC1=C(O)C(=O)C(C)O1` (configuration not stated), “inactive”. The same measure, in the same setting: for `CC1=C(O)C(=O)OC1C` (configuration not stated) the value was “inactive”. The same measure, in the same setting: for `CCCC(S)CCOC(C)=O` (configuration not stated) the value was “inactive”; for `CC(=O)c1c(C)c([N+](=O)[O-])c(C(C)(C)C)c([N+](=O)[O-])c1C`, “inactive”.

For the molecule `O=c1ccc2ccccc2o1`, the “odorant receptor agonist call” value is “active”. Turning to `CCC1OC(C)=C(O)C1=O` (configuration not stated), the “odorant receptor agonist call” value was “inactive”.

Turning to `CCCCCCC=CCCC=O`, the “odorant receptor agonist call” value was “inactive”. Take `CCC1OC(=O)C(O)=C1C` (configuration not stated): the “odorant receptor agonist call” value was “inactive”.

The next assay concerns the target T2, OR11H2 (Homo sapiens) (UniProt Q8NH07).
T2 sequence (whole entry): T1 sequence (whole entry) with Q7H, T33S, T49I, W68R, C156Y, M181K, R199L, S269P
The following applies: stereoisomer not certain. The essentials: as §1
With `CC1=NC(C)C(C)S1` (configuration not stated), the “odorant receptor agonist call” value is “inactive”. For the molecule `CCCCCC(=O)C(C)C(C)=O` (configuration not stated), the “odorant receptor agonist call” value was “inactive”. Still for that read-out and setting: with `Cc1cnc(C)c(C)n1` the entry was “inactive”; with `CCC(S)C(C)CO` (configuration not stated), “inactive”.

Turning to `CC1CCCCCCCCCCCCC(=O)C1` (configuration not stated), the “odorant receptor agonist call” value is “inactive”. Same read-out and setting: for `CC1=C(O)C(=O)C(C)O1` (configuration not stated) the value was “inactive”; for `CC1=C(O)C(=O)OC1C` (configuration not stated), “inactive”; for `CCCC(S)CCOC(C)=O` (configuration not stated), “inactive”. `CC(CO)CS` (configuration not stated): the “odorant receptor agonist call” value was “inactive”. On the same count and under the same terms, for `CC(=O)c1c(C)c([N+](=O)[O-])c(C(C)(C)C)c([N+](=O)[O-])c1C` the value was “inactive”. Same read-out and setting: for `CCCCCC(S)C(C)CO` (configuration not stated) the value was “active”; for `CCC1OC(C)=C(O)C1=O` (configuration not stated), “inactive”; for `CCCCCCC=CCCC=O`, “inactive”. `CCC1OC(=O)C(O)=C1C` (configuration not stated): the “odorant receptor agonist call” value was “inactive”. Same read-out and setting: for `CCCCC(S)C(C)CO` (configuration not stated) the value was “inactive”.

The values are drawn from the M2OR odorant receptor database.
